{
  "source": "ChEMBL document CHEMBL4304739",
  "about": "“Discovery of 3-(Indol-5-yl)-indazole Derivatives as Novel Myeloid Differentiation Protein 2/Toll-like Receptor 4 Antagonists for Treatment of Acute Lung Injury” (J Med Chem, 2019)",
  "key": {"[1]": {"molecular_target": "Cyclin-dependent kinase 2 (Homo sapiens) (UniProt P24941)", "test": "Inhibition of wild-type human full length CDK2 (M1 to L298 residues) expressed in bacterial expression system at 1 uM by Kinomescan method", "procedure,_shortened": "(§1)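 KINOMEscan competition binding screen at 1 μM compound. Results reported as % of control = (test − positive control)/(DMSO negative control − positive control) × 100, where lower values mean stronger hits.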"}, "[2]": {"molecular_target": "Dual specificity mitogen-activated protein kinase kinase 1 (Homo sapiens) (UniProt Q02750)", "test": "Inhibition of wild-type human full length MEK1 (M1 to V393 residues) expressed in mammalian expression system at 1 uM by Kinomescan method", "procedure,_shortened": "as §1"}, "[3]": {"molecular_target": "Protein kinase C epsilon type (Homo sapiens) (UniProt Q02156)", "test": "Inhibition of wild-type human partial length PRKCE (A378 to P737 residues) expressed in mammalian expression system at 1 uM by Kinomescan method", "procedure,_shortened": "(§2)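 Binding-competition screen on the KINOMEscan platform, run by the provider, with the test compound at 1 μM. Readout is percent of control: (test signal − positive control signal)/(negative control signal − positive control signal) × 100. The DMSO negative control is set as 100% Ctrl and a control compound as 0% Ctrl. Lower values mean stronger hits.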"}, "[4]": {"molecular_target": "Serine/threonine-protein kinase pim-1 (Homo sapiens) (UniProt P11309)", "test": "Inhibition of wild-type human partial length PIM1 (A15 to K313 residues) expressed in bacterial expression system at 1 uM by Kinomescan method", "procedure,_shortened": "as §2"}, "[5]": {"molecular_target": "Tyrosine-protein kinase ABL1 (Homo sapiens) (UniProt P00519)", "test": "Inhibition of wild-type human non-phosphorylated ABL1 (S229 to K512 residues) expressed in mammalian expression system at 1 uM by Kinomescan method", "procedure,_shortened": "as §1"}, "[6]": {"molecular_target": "Myeloid differentiation primary response protein MyD88 (Homo sapiens) (UniProt Q99836)", "test": "Binding affinity to recombinant MyD88 (unknown origin) by surface plasmon resonance analysis"}, "[7]": {"molecular_target": "Serine/threonine-protein kinase PAK 2 (Homo sapiens) (UniProt Q13177)", "test": "Inhibition of wild-type human partial length PAK2 (P151 to R525 residues) expressed in bacterial expression system at 1 uM by Kinomescan method", "procedure,_shortened": "as §2"}, "[8]": {"molecular_target": "Receptor tyrosine-protein kinase erbB-4 (Homo sapiens) (UniProt Q15303)", "test": "Inhibition of wild-type human partial length ERBB4 (L690 to K994 residues) expressed in bacterial expression system at 1 uM by Kinomescan method", "procedure,_shortened": "as §2"}, "[9]": {"molecular_target": "Angiopoietin-1 receptor (Homo sapiens) (UniProt Q02763)", "test": "Inhibition of wild-type human partial length TIE2 (N804 to T1112 residues) expressed in bacterial expression system at 1 uM by Kinomescan method", "procedure,_shortened": "(§3)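 Single-concentration screen at 1 μM on the KINOMEscan panel (98 kinases), run by the platform provider. Results are given as percent of control: % Ctrl = [(test signal − positive control signal)/(negative control signal − positive control signal)] × 100. DMSO serves as negative control (100% Ctrl) and a control compound as positive control (0% Ctrl). Lower values mean stronger binding hits.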"}, "[10]": {"molecular_target": "Aurora kinase B (Homo sapiens) (UniProt Q96GD4)", "test": "Inhibition of wild-type human partial length AURKB (D25 to A303 residues) expressed in mammalian expression system at 1 uM by Kinomescan method", "procedure,_shortened": "as §2"}, "[11]": {"molecular_target": "Serine/threonine-protein kinase 32C (Homo sapiens) (UniProt Q86UX6)", "test": "Inhibition of wild-type human partial length YANK3 (M68 to G486 residues) expressed in bacterial expression system at 1 uM by Kinomescan method", "procedure,_shortened": "as §3"}, "[12]": {"molecular_target": "Tyrosine-protein kinase JAK3 (Homo sapiens) (UniProt P52333)", "test": "Inhibition of wild-type human partial length JAK3 JH1 catalytic domain (I781 to S1124 residues) expressed in mammalian expression system at 1 uM by Kinomescan method", "procedure,_shortened": "as §2"}, "[13]": {"molecular_target": "Focal adhesion kinase 1 (Homo sapiens) (UniProt Q05397)", "test": "Inhibition of wild-type human partial length FAK (D402 to R696 residues) expressed in bacterial expression system at 1 uM by Kinomescan method", "procedure,_shortened": "as §2"}, "[14]": {"molecular_target": "Testis-specific serine/threonine-protein kinase 1 (Homo sapiens) (UniProt Q9BXA7)", "test": "Inhibition of wild-type human full length TSSK1B (M1 to Q367 residues) expressed in bacterial expression system at 1 uM by Kinomescan method", "procedure,_shortened": "as §1"}, "[15]": {"molecular_target": "Mitogen-activated protein kinase kinase kinase 9 (Homo sapiens) (UniProt P80192)", "test": "Inhibition of wild-type human partial length MLK1 (V88 to W426 residues) expressed in bacterial expression system at 1 uM by Kinomescan method", "procedure,_shortened": "as §2"}, "[16]": {"molecular_target": "RAF proto-oncogene serine/threonine-protein kinase (Homo sapiens) (UniProt P04049)", "test": "Inhibition of wild-type human partial length RAF1 (I330 to T640 residues) expressed in bacterial expression system at 1 uM by Kinomescan method", "procedure,_shortened": "as §2"}, "[17]": {"molecular_target": "Cyclin-dependent kinase 3 (Homo sapiens) (UniProt Q00526)", "test": "Inhibition of wild-type human full length CDK3 (M1 to H305 residues) expressed in bacterial expression system at 1 uM by Kinomescan method", "procedure,_shortened": "as §1"}, "[18]": {"molecular_target": "NUAK family SNF1-like kinase 2 (Homo sapiens) (UniProt Q9H093)", "test": "Inhibition of wild-type human partial length SNARK (P22 to A333 residues) expressed in mammalian expression system at 1 uM by Kinomescan method", "procedure,_shortened": "as §3"}, "[19]": {"molecular_target": "Mitogen-activated protein kinase 3 (Homo sapiens) (UniProt P27361)", "test": "Inhibition of wild-type human full length ERK1 (M1 to P379 residues) expressed in bacterial expression system at 1 uM by Kinomescan method", "procedure,_shortened": "as §1"}, "[20]": {"molecular_target": "Proto-oncogene tyrosine-protein kinase receptor Ret (Homo sapiens) (UniProt P07949)", "test": "Inhibition of wild-type human partial length RET (E713 to D1014 residues) expressed in bacterial expression system at 1 uM by Kinomescan method", "procedure,_shortened": "as §2"}, "[21]": {"molecular_target": "Tyrosine-protein kinase ZAP-70 (Homo sapiens) (UniProt P43403)", "test": "Inhibition of wild-type human partial length ZAP70 (D20 to G299 residues) expressed in mammalian expression system at 1 uM by Kinomescan method", "procedure,_shortened": "as §3"}, "[22]": {"molecular_target": "Tyrosine-protein kinase receptor UFO (Homo sapiens) (UniProt P30530)", "test": "Inhibition of wild-type human partial length AXL (R497 to Y821 residues) expressed in bacterial expression system at 1 uM by Kinomescan method", "procedure,_shortened": "as §2"}, "[23]": {"molecular_target": "Serine/threonine-protein kinase pim-3 (Homo sapiens) (UniProt Q86V86)", "test": "Inhibition of wild-type human partial length PIM3 (G16 to A317 residues) expressed in bacterial expression system at 1 uM by Kinomescan method", "procedure,_shortened": "as §2"}, "Mus musculus": {"tested_on": "Mus musculus", "test": "Antiinflammatory activity in LPS-induced C57BL/6 mouse model of acute lung injury assessed as reduction in TNFalpha level at 5 to 10 mg/kg, iv pretreated for 15 mins followed by LPS stimulation and measured after 6 hrs by ELISA", "type": "functional, organism-based", "procedure,_shortened": "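Male C57BL/6 mice (18−22 g; n=8 per group). Compound in 0.1% CMC-Na given by tail vein injection 15 min before intraperitoneal LPS (20 mg/kg); controls received saline. Mice were sacrificed 6 h after LPS, and serum and lung tissue were collected.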"}},
  "note": "Active and inactive are the calls of the source. The rule behind the calls is not given here.",
  "data": [
    {"smiles": "O=C(Nc1ccc2[nH]nc(-c3ccc4[nH]ccc4c3)c2c1)c1c(Cl)cccc1Cl", "values": [
      {"measurement": "inhibition", "setting": "[1]", "result": "inactive"},
      {"measurement": "inhibition", "setting": "[2]", "result": "inactive"},
      {"measurement": "inhibition", "setting": "[3]", "result": "inactive"},
      {"measurement": "inhibition", "setting": "[4]", "result": "inactive"},
      {"measurement": "inhibition", "setting": "[5]", "result": "inactive"},
      {"measurement": "Activity", "setting": "[6]", "result": "inactive"},
      {"measurement": "inhibition", "setting": "[7]", "result": "inactive"},
      {"measurement": "inhibition", "setting": "[8]", "result": "inactive"},
      {"measurement": "inhibition", "setting": "[9]", "result": "inactive"},
      {"measurement": "inhibition", "setting": "[10]", "result": "inactive"},
      {"measurement": "inhibition", "setting": "[11]", "result": "inactive"},
      {"measurement": "inhibition", "setting": "[12]", "result": "inactive"},
      {"measurement": "inhibition", "setting": "[13]", "result": "inactive"},
      {"measurement": "inhibition", "setting": "[14]", "result": "inactive"},
      {"measurement": "inhibition", "setting": "[15]", "result": "inactive"},
      {"measurement": "inhibition", "setting": "[16]", "result": "inactive"},
      {"measurement": "inhibition", "setting": "[17]", "result": "inactive"},
      {"measurement": "inhibition", "setting": "[18]", "result": "inactive"},
      {"measurement": "inhibition", "setting": "[19]", "result": "inactive"},
      {"measurement": "inhibition", "setting": "[20]", "result": "inactive"},
      {"measurement": "inhibition", "setting": "[21]", "result": "inactive"},
      {"measurement": "inhibition", "setting": "[22]", "result": "inactive"},
      {"measurement": "inhibition", "setting": "[23]", "result": "inactive"},
      {"measurement": "Activity", "setting": "Mus musculus", "result": "Active"}
    ]}
  ]
}
